Experiments:
DU-145 = assay: Cytotoxicity against human DU145 cells after 48 hrs by SRB assay; assay type: functional, cell-based; conditions: Homo sapiens, DU-145, 48 h; for GI50: read-out: GI50; for CC50: read-out: LC50 (the source's name)
Outline: (§1)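 Cells grown in RPMI 1640 with 10% FBS and penicillin/streptomycin at 37 °C and 5% CO₂, trypsinized, then seeded at 5 × 10³/well. After 18 h drug-free attachment, samples in DMSO/EtOH/PBS (0.5:0.5:99) were added for 48 h continuous exposure. Cells were fixed with cold TCA (1 h, 4 °C) and stained with SRB (10 min). Tris-solubilized stain read at 490 nm. Triplicate wells, mean ± SD; GI₅₀ derived.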

LNCaP = assay: Cytotoxicity against human LNcaP cells after 48 hrs by SRB assay; assay type: functional; conditions: for CC50: read-out: LC50 (the source's name); outline: as §1
[1] = Cytotoxicity against human IGROV cells after 48 hrs by SRB assay; assay type: functional; conditions: for CC50: read-out: LC50 (the source's name); outline: as §1
[2] = Cytotoxicity against human IGROV-ET cells after 48 hrs by SRB assay; assay type: functional; conditions: for CC50: read-out: LC50 (the source's name); outline: as §1
SK-BR-3 = assay: Cytotoxicity against human SKBR3 cells after 48 hrs by SRB assay; assay type: functional; conditions: SK-BR-3, 48 h; for GI50: read-out: GI50; for CC50: read-out: LC50 (the source's name); outline: as §1
SK-MEL-28 = assay: Cytotoxicity against human SK-MEL-28 cells after 48 hrs by SRB assay; assay type: functional, cell-based; conditions: Homo sapiens, SK-MEL-28, 48 h; for GI50: read-out: GI50; for CC50: read-out: LC50 (the source's name); outline: as §1
A549 = assay: Cytotoxicity against human A549 cells after 48 hrs by SRB assay; assay type: functional, cell-based; conditions: Homo sapiens, A549, 48 h; outline: as §1
K562 = assay: Cytotoxicity against human K562 cells after 48 hrs by SRB assay; assay type: functional; conditions: K562, 48 h; for CC50: read-out: LC50 (the source's name); outline: as §1
PANC-1 = assay: Cytotoxicity against human PANC1 cells after 48 hrs by SRB assay; assay type: functional; conditions: PANC-1, 48 h; for CC50: read-out: LC50 (the source's name); outline: as §1
HT-29 = assay: Cytotoxicity against human HT29 cells after 48 hrs by SRB assay; assay type: functional, cell-based; conditions: Homo sapiens, HT-29, 48 h; for CC50: read-out: LC50 (the source's name); outline: as §1
LoVo [3] = assay: Cytotoxicity against human LoVo cells after 48 hrs by SRB assay; assay type: functional; conditions: for CC50: read-out: LC50 (the source's name)
LoVo [4] = assay: Cytotoxicity against human doxorubicin resistant LoVo cells after 48 hrs by SRB assay; assay type: functional; conditions: for CC50: read-out: LC50 (the source's name); outline: as §1
HeLa = assay: Cytotoxicity against human HeLa cells after 48 hrs by SRB assay; assay type: functional; conditions: for CC50: read-out: LC50 (the source's name); outline: as §1
[5] = Cytotoxicity against human HeLa-APL cells after 48 hrs by SRB assay; assay type: functional; outline: as §1

## CC[C@@H](C)[C@@H](NC(=O)[C@H](CCCN)NC(=O)[C@H]1CCCN1C(=O)[C@H](NC(=O)[C@@H](NC(=O)[C@@H](NC(=O)[C@H](NC(=O)CCCC(C)C)C(C)C)[C@@H](C)O)C(C)C)C(C)C)C(=O)N[C@H]1C(=O)N[C@H]([C@H](C)CC)C(=O)N[C@H](C(C)C)C(=O)N[C@@H](Cc2ccccc2)C(=O)NC(C)(C)C(=O)N[C@@H](C(C)C)C(=O)O[C@H]1C
DU-145
  TGI: 1390 nM
  GI50: 1640 nM
  CC50: 1170 nM
LNCaP
  CC50: 1390 nM
[1]
  GI50: 790 nM
  CC50: 368 nM
[1]; read-out: GI50
  GI50: 1790 nM
[2]
  GI50: 668 nM
  CC50: 423 nM
[2]; read-out: GI50
  GI50: 1080 nM
SK-BR-3
  TGI: 1980 nM
  GI50: 2130 nM
  CC50: 777 nM
SK-MEL-28
  TGI: 3080 nM
  GI50: 2180 nM
  CC50: 1740 nM
A549
  LC50: 1430 nM
K562
  CC50: 1930 nM
PANC-1
  CC50: 1770 nM
HT-29
  GI50: 2350 nM
  TGI: 2120 nM
  CC50: 743 nM
LoVo [3]
  GI50: 2320 nM
  TGI: 2310 nM
  CC50: 2070 nM
LoVo [4]
  GI50: 1590 nM
  TGI: 1500 nM
  CC50: 456 nM
HeLa
  CC50: 1090 nM
[5]
  GI50: 2790 nM
  LC50 (concentration giving 50% net cell kill): 1430 nM
  TGI: 2800 nM

## C/C=C1\NC(=O)[C@H](Cc2ccccc2)NC(=O)[C@@H](C(C)C)NC(=O)[C@@H]([C@H](C)CC)NC(=O)[C@H](NC(=O)[C@H](NC(=O)[C@H](CCCCN)NC(=O)[C@H]2CCCN2C(=O)[C@H](NC(=O)[C@@H](NC(=O)[C@@H](NC(=O)[C@H](NC(=O)CCCC(C)C)C(C)C)[C@@H](C)O)C(C)C)C(C)C)[C@H](C)CC)[C@H](C)OC(=O)[C@H](C(C)C)NC1=O
DU-145
  TGI: 2440 nM
  GI50: 1290 nM
  CC50: 3170 nM
LNCaP
  GI50: 1330 nM
  TGI: 1150 nM
  CC50: 985 nM
[1]
  GI50: 568 nM
  CC50: 5720 nM
[1]; read-out: GI50
  GI50: 562 nM
[2]
  GI50: 619 nM
  CC50: 587 nM
[2]; read-out: GI50
  GI50: 645 nM
SK-BR-3
  TGI: 366 nM
  GI50: 385 nM
  CC50: 351 nM
SK-MEL-28
  TGI: 1270 nM
  GI50: 1470 nM
  CC50: 1370 nM
A549
  LC50: 1340 nM
  TGI: 1390 nM
A549; read-out: GI50
  GI50: 1440 nM
K562
  GI50: 9350 nM
  TGI: 14700 nM
  CC50: 4770 nM
PANC-1
  GI50: 5110 nM
  TGI: 4550 nM
  CC50: 2210 nM
HT-29
  GI50: 521 nM
  TGI: 422 nM
  CC50: 340 nM
LoVo [3]
  GI50: 426 nM
  TGI: 379 nM
  CC50: 337 nM
LoVo [4]
  GI50: 301 nM
  TGI: 280 nM
  CC50: 36.6 nM
HeLa
  GI50: 910 nM
  TGI: 776 nM
  CC50: 883 nM
[5]
  GI50: 512 nM
  LC50 (concentration giving 50% net cell kill): 757 nM
  TGI: 664 nM

## C/C=C1\NC(=O)[C@H](Cc2ccccc2)NC(=O)[C@@H](C(C)C)NC(=O)[C@@H]([C@H](C)CC)NC(=O)[C@H](NC(=O)[C@H](NC(=O)[C@H](CCCN)NC(=O)[C@H]2CCCN2C(=O)[C@H](NC(=O)[C@@H](NC(=O)[C@H](C)NC(=O)[C@H](NC(=O)CCCC(C)C)C(C)C)C(C)C)C(C)C)[C@H](C)CC)[C@H](C)OC(=O)[C@H](C(C)C)NC1=O
DU-145
  TGI: 1250 nM
  GI50: 1420 nM
  CC50: 1100 nM
LNCaP
  GI50: 1380 nM
  TGI: 1160 nM
  CC50: 967 nM
[1]
  CC50: 503 nM
[2]
  GI50: 808 nM
  CC50: 561 nM
[2]; read-out: GI50
  GI50: 1230 nM
SK-BR-3
  CC50: 371 nM
SK-MEL-28
  TGI: 1190 nM
  GI50: 1240 nM
  CC50: 1150 nM
A549
  GI50: 585 nM
  LC50: 4930 nM
A549; read-out: GI50
  GI50: 641 nM
K562
  GI50: 822 nM
  TGI: 1610 nM
  CC50: 1970 nM
PANC-1
  GI50: 1160 nM
  TGI: 1420 nM
  CC50: 1810 nM
HT-29
  CC50: 437 nM
LoVo [3]
  GI50: 2050 nM
  TGI: 2070 nM
  CC50: 338 nM
LoVo [4]
  GI50: 1080 nM
  TGI: 1190 nM
  CC50: 306 nM
HeLa
  GI50: 1270 nM
  TGI: 1120 nM
  CC50: 998 nM
[5]
  GI50: 1280 nM
  LC50 (concentration giving 50% net cell kill): 873 nM
  TGI: 1060 nM

— ChEMBL document CHEMBL1156597, “Structure-activity relationship of kahalalide F synthetic analogues” (J Med Chem, 2008)
